One test concerns MDA-MB-231. Put plainly: Cytotoxicity against human MDA-MB-231 cells. The class given is functional, cell-based.
For test [1], the system named is HepG2. Put plainly: Cytotoxicity against human HepG2 cells after 24 hrs. The class given is functional, cell-based. The conditions noted are these: HepG2, 24 h. The method in brief:
(§1)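 Cell growth inhibition assay on human cancer lines KB, MCF-7, HT29, HepG2 and A549. IC50 is defined as the concentration that inhibits cell growth by 50%.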

In a further test the test system is P388. As to the kind of experiment: Cytotoxicity against mouse P388 cells. Type of test: functional, cell-based.
Test [2] in a line: Cytotoxicity against human Hep3B cells. The class given is functional, cell-based, Hep 3B2.
Test [3] concerns MCF7. As to the kind of experiment: Cytotoxicity against human MCF7 cells after 24 hrs. The class given is functional, cell-based. The conditions noted are these: MCF7, 24 h. The essentials:
as §1

A further test has as its system WEHI-164. As to the kind of experiment: Cytotoxicity against mouse WEHI164 cells. The class given is functional, cell-based.
The test system of test [4] is KB. As to the kind of experiment: Cytotoxicity against human KB cells after 24 hrs. Type of test: functional, cell-based. The essentials: as §1
For test [5], the system named is HT-29. Put plainly: Cytotoxicity against human HT-29 cells after 24 hrs. Type of test: functional, cell-based. The conditions noted are these: HT-29, 24 h. The essentials:
as §1

Test [6] has as its system A549. As to the kind of experiment: Cytotoxicity against human A549 cells after 24 hrs. Type of test: functional, cell-based. The conditions noted are these: A549, 24 h. The method in brief: as §1
Test [7] has as its system HepG2. As to the kind of experiment: Cytotoxicity against human HepG2 cells after 24 hrs. Conditions: HepG2, 24 h.
Test [8] relates to KB. As to the kind of experiment: Cytotoxicity against human KB cells after 24 hrs.
Test [9] relates to MCF7. Put plainly: Cytotoxicity against human MCF7 cells after 24 hrs. Conditions: MCF7, 24 h.
Test [10] has as its system HT-29. Put plainly: Cytotoxicity against human HT-29 cells after 24 hrs. The conditions noted are these: HT-29, 24 h.
Test [11] concerns A549. Put plainly: Cytotoxicity against human A549 cells after 24 hrs. Conditions: A549, 24 h.

Regarding `O=C1C=CC[C@H](/C=C/c2ccccc2)O1` [GONIOTHALAMIN], the 50% inhibitory concentration (IC50) was found to be 5.4 µM with MDA-MB-231; 1.6 µM in the test with HepG2 [1]; 3.8 µM in the test on P388; 5.4 µM in test [2]; 4.5 µM in the test on MCF7 [3]; 8.5 µM in the test with WEHI-164.

In the case of `O=C1C=C[C@H](O)[C@H]([C@H](O)[C@H](OC(=O)/C=C/c2ccccc2)c2ccccc2)O1` [HOWIINOL A], the IC50 turned out to be 0.9 µM with KB [4]; 1.6 µM in the test on HepG2 [1]; 2.6 µM in the test on HT-29 [5]; 1.1 µM with MCF7 [3]; 1.5 µM in the test on A549 [6].

`O=C1C=CCC(/C=C/C(F)(F)F)O1` (racemic): the IC50 in the test on HepG2 [7], in the test on KB [8], in the test with MCF7 [9], in the test with HT-29 [10] and in the test on A549 [11] was more than 10 µM in each case.

In the case of `O=C1C=C[C@H](O)[C@H]([C@H](O)[C@H](OC(=O)/C=C/C(F)(F)F)c2ccccc2)O1`, the 50% inhibitory concentration (IC50) was 1.4 µM in the test with KB [4]; 1.8 µM in the test on HepG2 [1]; 4.5 µM in the test on HT-29 [5]; 1.6 µM in the test on MCF7 [3]; 3 µM with A549 [6].

Turning to `O=C1C=CCC(/C=C/c2ccccc2)O1` (racemic), the IC50 in the test on KB [4] amounted to 3 µM; in the test with MDA-MB-231, 5.4 µM; in the test with HepG2 [1] it was 2.4 µM; in the test on P388, 3.8 µM; in the test on HT-29 [5], 10.1 µM; in [2] it was 5.4 µM. In addition, the IC50 with MCF7 [3] worked out at 3.5 µM; in the test on A549 [6] it was 9.1 µM; in the test on WEHI-164, 8.5 µM.

The values above are taken from ChEMBL document CHEMBL1177856, “Synthesis and cytotoxic activity of fluorinated analogues of Goniothalamus lactones. Impact of fluorine on oxidative processes” (Eur J Med Chem, 2010).
